Results: ChEMBL document CHEMBL4190234, “Design, synthesis and anticancer activity of new monastrol analogues bearing 1,3,4-oxadiazole moiety” (Eur J Med Chem, 2017)

Columns and labels:
Type in all cases: functional
RPMI-8226 = assay: Growth inhibition of human RPMI8226 cells at 10 uM incubated for 48 hrs by sulforhodamine B assay relative to control; details: RPMI-8226, 48 h, read-out: GI
In short: (§1)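 Single-dose screen at 10 μM final: cells in RPMI 1640, 5% FBS, 2 mM L-glutamine, plated 5,000–40,000/well, preincubated 24 h at 37°C, 5% CO2; drug 48 h; adherent cells fixed with 10% TCA, suspension cells with 16% TCA; SRB stain, absorbance 515 nm; percentage growth versus untreated control, with time-zero plates.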

HCT-116 = assay: Growth inhibition of human HCT116 cells at 10 uM incubated for 48 hrs by sulforhodamine B assay relative to control; details: HCT-116, 48 h, read-out: GI; in short: as §1
A498 = assay: Growth inhibition of human A498 cells at 10 uM incubated for 48 hrs by sulforhodamine B assay relative to control; details: A498, 48 h, read-out: GI; in short: as §1
UACC-257 = assay: Growth inhibition of human UACC257 cells at 10 uM incubated for 48 hrs by sulforhodamine B assay relative to control; details: UACC-257, 48 h, read-out: GI
In short: (§2)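 NCI single-dose screen: cells grown in RPMI 1640 with 5% FBS and 2 mM L-glutamine, plated at 5,000–40,000 cells/well and preincubated 24 h at 37 °C, 5% CO2. Compounds taken from DMSO stock and tested at final 10 µM for 48 h. Cells fixed with TCA, stained with 0.4% SRB, absorbance read at 515 nm. Percentage growth calculated against untreated controls; controls held DMSO at the same dilution.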

CAKI-1 = assay: Growth inhibition of human Caki1 cells at 10 uM incubated for 48 hrs by sulforhodamine B assay relative to control; details: CAKI-1, 48 h, read-out: GI; in short: as §1
MDA-MB-435 = assay: Growth inhibition of human MDA-MB-435 cells at 10 uM incubated for 48 hrs by sulforhodamine B assay relative to control; details: MDA-MB-435, 48 h, read-out: GI; in short: as §1
NCI/ADR-RES = assay: Growth inhibition of human NCI/ADR-RES cells at 10 uM incubated for 48 hrs by sulforhodamine B assay relative to control; details: read-out: GI; in short: as §1
OVCAR-5 = assay: Growth inhibition of human OVCAR5 cells at 10 uM incubated for 48 hrs by sulforhodamine B assay relative to control; details: OVCAR-5, 48 h, read-out: GI; in short: as §1
DU-145 = assay: Growth inhibition of human DU145 cells at 10 uM incubated for 48 hrs by sulforhodamine B assay relative to control; details: DU-145, 48 h, read-out: GI; in short: as §1
HCC 2998 = assay: Growth inhibition of human HCC2998 cells at 10 uM incubated for 48 hrs by sulforhodamine B assay relative to control; details: HCC 2998, 48 h, read-out: GI; in short: as §1
SNB-75 = assay: Growth inhibition of human SNB75 cells at 10 uM incubated for 48 hrs by sulforhodamine B assay relative to control; details: SNB-75, 48 h, read-out: GI; in short: as §2
Hs-578T = assay: Growth inhibition of human Hs 578T cells at 10 uM incubated for 48 hrs by sulforhodamine B assay relative to control; details: read-out: GI; in short: as §1
MCF7 = assay: Growth inhibition of human MCF7 cells at 10 uM incubated for 48 hrs by sulforhodamine B assay relative to control; details: MCF7, 48 h, read-out: GI; in short: as §1
786-0 = assay: Growth inhibition of human 786-0 cells at 10 uM incubated for 48 hrs by sulforhodamine B assay relative to control; details: 786-0, 48 h, read-out: GI; in short: as §1
Malme-3M = assay: Growth inhibition of human MALME-3M cells at 10 uM incubated for 48 hrs by sulforhodamine B assay relative to control; details: read-out: GI; in short: as §1
SK-MEL-2 = assay: Growth inhibition of human SK-MEL-2 cells at 10 uM incubated for 48 hrs by sulforhodamine B assay relative to control; details: SK-MEL-2, 48 h, read-out: GI; in short: as §2
MDA-MB-231 = assay: Growth inhibition of human MDA-MB-231 cells at 10 uM incubated for 48 hrs by sulforhodamine B assay relative to control; details: MDA-MB-231, 48 h, read-out: GI; in short: as §1
SR = assay: Growth inhibition of human SR cells at 10 uM incubated for 48 hrs by sulforhodamine B assay relative to control; details: read-out: GI; in short: as §2
MDA-MB-468 = assay: Growth inhibition of human MDA-MB-468 cells at 10 uM incubated for 48 hrs by sulforhodamine B assay relative to control; details: MDA-MB-468, 48 h, read-out: GI; in short: as §1
UACC-62 = assay: Growth inhibition of human UACC62 cells at 10 uM incubated for 48 hrs by sulforhodamine B assay relative to control; details: UACC-62, 48 h, read-out: GI; in short: as §2
NCI-H460 = assay: Growth inhibition of human NCI-H460 cells at 10 uM incubated for 48 hrs by sulforhodamine B assay relative to control; details: NCI-H460, 48 h, read-out: GI; in short: as §1
COLO 205 = assay: Growth inhibition of human COLO205 cells at 10 uM incubated for 48 hrs by sulforhodamine B assay relative to control; details: COLO 205, 48 h, read-out: GI; in short: as §1
PC-3 = assay: Growth inhibition of human PC3 cells at 10 uM incubated for 48 hrs by sulforhodamine B assay relative to control; details: PC-3, 48 h, read-out: GI; in short: as §1
SNB-19 = assay: Growth inhibition of human SNB19 cells at 10 uM incubated for 48 hrs by sulforhodamine B assay relative to control; details: SNB-19, 48 h, read-out: GI; in short: as §2
LOX IMVI = assay: Growth inhibition of human LOXIMVI cells at 10 uM incubated for 48 hrs by sulforhodamine B assay relative to control; details: read-out: GI; in short: as §1
U-251 = assay: Growth inhibition of human U251 cells at 10 uM incubated for 48 hrs by sulforhodamine B assay relative to control; details: U-251, 48 h, read-out: GI; in short: as §2
SK-MEL-5 = assay: Growth inhibition of human SK-MEL-5 cells at 10 uM incubated for 48 hrs by sulforhodamine B assay relative to control; details: SK-MEL-5, 48 h, read-out: GI; in short: as §2
K562 = assay: Growth inhibition of human K562 cells at 10 uM incubated for 48 hrs by sulforhodamine B assay relative to control; details: K562, 48 h, read-out: GI; in short: as §1
TK-10 = assay: Growth inhibition of human TK10 cells at 10 uM incubated for 48 hrs by sulforhodamine B assay relative to control; details: TK-10, 48 h, read-out: GI; in short: as §2
KM12 = assay: Growth inhibition of human KM12 cells at 10 uM incubated for 48 hrs by sulforhodamine B assay relative to control; details: KM12, 48 h, read-out: GI; in short: as §1
HOP-62 = assay: Growth inhibition of human HOP62 cells at 10 uM incubated for 48 hrs by sulforhodamine B assay relative to control; details: HOP-62, 48 h, read-out: GI; in short: as §1
OVCAR-4 = assay: Growth inhibition of human OVCAR4 cells at 10 uM incubated for 48 hrs by sulforhodamine B assay relative to control; details: OVCAR-4, 48 h, read-out: GI; in short: as §1

Compound	inhibition of growth at 10 µM (HCT-116)	inhibition of growth at 10 µM (A498)	inhibition of growth at 10 µM (UACC-257)	inhibition of growth at 10 µM (MDA-MB-435)	inhibition of growth at 10 µM (NCI/ADR-RES)	inhibition of growth at 10 µM (OVCAR-5)	inhibition of growth at 10 µM (DU-145)	inhibition of growth at 10 µM (HCC 2998)	inhibition of growth at 10 µM (SNB-75)	inhibition of growth at 10 µM (Hs-578T)	inhibition of growth at 10 µM (MCF7)	inhibition of growth at 10 µM (786-0)	inhibition of growth at 10 µM (Malme-3M)	inhibition of growth at 10 µM (SK-MEL-2)	inhibition of growth at 10 µM (MDA-MB-231)	inhibition of growth at 10 µM (SR)	inhibition of growth at 10 µM (MDA-MB-468)	inhibition of growth at 10 µM (UACC-62)	inhibition of growth at 10 µM (NCI-H460)	inhibition of growth at 10 µM (PC-3)	also measured
CC(=O)C1=C(C)NC(SCc2nnc(-c3ccc(C)cc3)o2)=NC1c1ccc(F)cc1 (stereo unspecified)	< 10%	< 10%	< 10%	< 10%	< 10%	10.4%	< 10%	< 10%	< 10%	< 10%	< 10%	15.4%	< 10%	< 10%	< 10%	19.1%	< 10%	15.4%	< 10%	14.7%	inhibition of growth at 10 µM (RPMI-8226): 16.3%; inhibition of growth at 10 µM (CAKI-1): 12%; inhibition of growth at 10 µM (COLO 205): < 10%; inhibition of growth at 10 µM (SNB-19): < 10%; inhibition of growth at 10 µM (LOX IMVI): < 10%; inhibition of growth at 10 µM (U-251): < 10%; inhibition of growth at 10 µM (SK-MEL-5): < 10%; inhibition of growth at 10 µM (K562): < 10%; inhibition of growth at 10 µM (TK-10): 14.4%; inhibition of growth at 10 µM (KM12): < 10%; inhibition of growth at 10 µM (HOP-62): < 10%; inhibition of growth at 10 µM (OVCAR-4): < 10%
CCOC(=O)C1=C(C)NC(SCc2nnc(-c3ccc(Cl)cc3)o2)=NC1c1ccc(Cl)cc1Cl (stereo unspecified)	71.2%	22.3%	31.9%	31%	45.4%	11%	26.9%	15.5%	15.9%	32.9%	68%	34.8%	27.2%	40%	58.3%	62.1%	11.6%	48.4%	40.8%	54.9%	inhibition of growth at 10 µM (SNB-19): 27.1%; inhibition of growth at 10 µM (LOX IMVI): 41.7%; inhibition of growth at 10 µM (U-251): 34.7%; inhibition of growth at 10 µM (SK-MEL-5): 19.7%; inhibition of growth at 10 µM (TK-10): 20.6%; inhibition of growth at 10 µM (KM12): 36.6%; inhibition of growth at 10 µM (HOP-62): 17.5%; inhibition of growth at 10 µM (OVCAR-4): 47.3%
CC(=O)C1=C(C)NC(SCc2nnc(-c3ccc(Cl)cc3)o2)=NC1c1ccc(F)cc1 (stereo unspecified)	13.1%	< 10%	< 10%	< 10%	< 10%	< 10%	< 10%	< 10%	16.8%	< 10%	10.6%	16.4%	< 10%	< 10%	17%	19.1%	11.3%	22.6%	< 10%	18.5%	inhibition of growth at 10 µM (RPMI-8226): 13.8%; inhibition of growth at 10 µM (CAKI-1): 16.9%; inhibition of growth at 10 µM (COLO 205): < 10%; inhibition of growth at 10 µM (SNB-19): < 10%; inhibition of growth at 10 µM (LOX IMVI): < 10%; inhibition of growth at 10 µM (U-251): < 10%; inhibition of growth at 10 µM (SK-MEL-5): < 10%; inhibition of growth at 10 µM (K562): < 10%; inhibition of growth at 10 µM (TK-10): 14.6%; inhibition of growth at 10 µM (KM12): < 10%; inhibition of growth at 10 µM (HOP-62): < 10%; inhibition of growth at 10 µM (OVCAR-4): < 10%
COc1ccc(-c2nnc(CSC3=NC(c4ccc(F)cc4)C(C(C)=O)=C(C)N3)o2)cc1 (stereo unspecified)	< 10%	< 10%	< 10%	< 10%	< 10%	< 10%	< 10%	< 10%	17.3%	< 10%	10.5%	< 10%	12.3%	< 10%	14.4%	13.3%	< 10%	10.8%	< 10%	18.7%	inhibition of growth at 10 µM (RPMI-8226): 14%; inhibition of growth at 10 µM (CAKI-1): 29.9%; inhibition of growth at 10 µM (COLO 205): < 10%; inhibition of growth at 10 µM (SNB-19): 13.4%; inhibition of growth at 10 µM (LOX IMVI): < 10%; inhibition of growth at 10 µM (U-251): 15.3%; inhibition of growth at 10 µM (SK-MEL-5): < 10%; inhibition of growth at 10 µM (K562): < 10%; inhibition of growth at 10 µM (TK-10): < 10%; inhibition of growth at 10 µM (KM12): < 10%; inhibition of growth at 10 µM (HOP-62): 19.4%; inhibition of growth at 10 µM (OVCAR-4): 12.2%
CC(=O)C1=C(C)NC(SCc2nnc(-c3ccc(Cl)cc3)o2)=NC1c1ccc(Cl)cc1 (stereo unspecified)	25.8%	< 10%	< 10%	< 10%	< 10%	< 10%	< 10%	< 10%	28.1%	< 10%	16.4%	12.6%	11.6%	< 10%	27%	37.8%	10.8%	27.7%	< 10%	31.1%	inhibition of growth at 10 µM (RPMI-8226): 32.9%; inhibition of growth at 10 µM (CAKI-1): 21.1%; inhibition of growth at 10 µM (COLO 205): < 10%; inhibition of growth at 10 µM (SNB-19): 16.6%; inhibition of growth at 10 µM (LOX IMVI): < 10%; inhibition of growth at 10 µM (U-251): 14.8%; inhibition of growth at 10 µM (SK-MEL-5): < 10%; inhibition of growth at 10 µM (K562): 11.1%; inhibition of growth at 10 µM (TK-10): 13.1%; inhibition of growth at 10 µM (KM12): < 10%; inhibition of growth at 10 µM (HOP-62): 11.6%; inhibition of growth at 10 µM (OVCAR-4): < 10%
